Measurements published in the array DNA melting data of Ke et al. (doi:10.1101/2024.01.08.574731).

Tests used:
[1] = melting temperature; fluorescence melt of hairpins on a sequencing array, two-state fit, raised by 9.35 °C to match UV melts; settings: sodium 0.088 M
Procedure, shortened: (§1)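 Hairpins were imaged by Cy3 fluorescence on a sequenced MiSeq flow cell with annealed Cy3 and quencher oligos, in 50 mM Na-HEPES pH 8.0, 25 mM NaCl, in 2.5 °C steps up to 60 °C. Bootstrapped two-state fits of normalised signals gave melting temperature and folding enthalpy. Four replicates were combined by inverse variance, and fitted temperatures were raised by 9.35 °C to match UV melts.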

[2] = folding enthalpy; higher = less favourable; fluorescence melt of hairpins on a sequencing array, two-state fit; settings: sodium 0.088 M
Procedure, shortened: as §1

Sequence | Tm [1] | folding enthalpy [2]
GATCAATTACTTGATC ((((((....)))))) | 44 °C | -31.4 kcal/mol
GTGGCTCCGAAAGGACAC (((..(((....)))))) | 47.8 °C | -14.6 kcal/mol
GTTATACGAAAGTAGAAC (((.(((....))).))) | 45.1 °C | -29.9 kcal/mol
GATCTAGTGTAGATC ((((((...)))))) | 38.5 °C | -26.4 kcal/mol
GATCGACGAGTCGATC ((((((....)))))) | 64 °C | -45.8 kcal/mol
GACAGCGAAAGCTTTGTC ((((((....)))..))) | 37.5 °C | -16 kcal/mol
GGCTCAGAAATGAGCC ((((((....)))))) | 67 °C | -38.9 kcal/mol
GGCCAACGAAAGTTGCC (((.(((....)))))) | 54.3 °C | -20 kcal/mol
GACGACGAAAGTCCGGTC ((((((....)))..))) | 39.3 °C | -18 kcal/mol
GCGCCTGGAAACGGGTGC ((.((.(....).)).)) | 52.3 °C | -46.3 kcal/mol
GTTTCTGGAAACAGAGAC ((.((((....)))).)) | 37.2 °C | -26.9 kcal/mol
GGCGTCGAAAGACTGCC ((((((....))).))) | 57 °C | -36.4 kcal/mol
GTAGACGAAAGTCCGTAC ((((((....)))..))) | 21 °C | -8.44 kcal/mol
GCTATGGGAAACCATGGC ((.((((....)))).)) | 50.9 °C | -41 kcal/mol
GATCATCTTCATGATC ((((((....)))))) | 47.3 °C | -37.2 kcal/mol
GCGTAAACGAAAGTTCGC (((..(((....)))))) | 48.2 °C | -33.7 kcal/mol
GCGAATCTCGC ((((...)))) | 47.4 °C | -19.7 kcal/mol
GCGAGGTATCGC ((((....)))) | 55.6 °C | -21.6 kcal/mol
GAACACACGAAAGTGTTC (((..(((....)))))) | 46.2 °C | -20.5 kcal/mol
GCCGAGCGAAAGCAGGGC (((..((....))..))) | 57.2 °C | -26.3 kcal/mol
GCACGTGGAAACACACGC ((..(((....)))..)) | 37.8 °C | -21.3 kcal/mol
GATCTAACCTTAGATC ((((((....)))))) | 42.2 °C | -39.6 kcal/mol
GTATCAGGAAACTGACAC ((.((((....)))).)) | 32.1 °C | -22.7 kcal/mol
TGTAAGAAATTACA (((((....))))) | 20.6 °C | -7.98 kcal/mol

Sequence | Tm [1] | folding enthalpy [2]
GGCACTTCGAAAGAAGCC (((..(((....)))))) | 32.2 °C | -9.16 kcal/mol
GCCGGGCGAAAGCATGGC (((..((....))..))) | 64.9 °C | -26.8 kcal/mol
GTTAACCCGAAAGGGAAC (((..(((....)))))) | 25.9 °C | -12.2 kcal/mol
GATCGCGAAAGCGCATC ((((((....))).))) | 51.4 °C | -15.3 kcal/mol
GATCACGAGTGTGATC ((((((....)))))) | 56.3 °C | -37.7 kcal/mol
GCCCACGGAAACACGGGC ((((..(....)..)))) | 46.5 °C | -24.4 kcal/mol
GAAGGCGAAAGCCGGTTC ((((((....)))..))) | 43.4 °C | -9.54 kcal/mol
GCGACGCGAAAGCGAGGC ((..(((....)))..)) | 54.6 °C | -12.8 kcal/mol
GCAGAGCGAAAGCACCGC ((.(.((....)).).)) | 45.4 °C | -14.2 kcal/mol
GGTCAGGGAAACCTGATC (.(((((....))))).) | 48.5 °C | -27.2 kcal/mol
GATCATTCACATGATC ((((((....)))))) | 46.6 °C | -39.8 kcal/mol
GTTACCGAAAGGTAGAAC ((((((....)))..))) | 29.3 °C | -10.1 kcal/mol
GCATATCGAAAGATTTGC (((.(((....))).))) | 46.8 °C | -37 kcal/mol
GGGATTCCGAAAGGACCC (((..(((....)))))) | 40.3 °C | -16 kcal/mol
GATCCTTGGCAGGATC ((((((....)))))) | 49.4 °C | -35.3 kcal/mol
GCAAACGAAAGTTCGTGC ((((((....)))..))) | 35.6 °C | -17.3 kcal/mol
GCCCCGCGAAAGCAAGGC (((..((....))..))) | 46.5 °C | -16.2 kcal/mol
GGCAACGAAAGTTCAGCC ((((((....)))..))) | 41.1 °C | -24.4 kcal/mol
GATCGGCTGGCCGATC ((((((....)))))) | 68.3 °C | -38.2 kcal/mol
GGACGCGAAAGCGTGTCC ((((((....)))..))) | 54 °C | -12.7 kcal/mol
GAGCGTGGAAACACACTC (((.(((....))).))) | 45.9 °C | -30.5 kcal/mol
GAGCAGAAATGCTC (((((....))))) | 53.6 °C | -29.8 kcal/mol
GCGTGAGGAAACTTACGC ((((.((....)).)))) | 52 °C | -33.8 kcal/mol
GATCAACATATTGATC ((((((....)))))) | 42.6 °C | -30.2 kcal/mol

Sequence | Tm [1] | folding enthalpy [2]
ATTCAGAAATGAAT (((((....))))) | 29.3 °C | -11.5 kcal/mol
TACACGAAAGTGTA (((((....))))) | 57.8 °C | -13.7 kcal/mol
GAAACAGGAAACCGTTTC (((((.(....).))))) | 35.8 °C | -24.3 kcal/mol
GCCGAGGGAAACCTCAGC ((.((((....)))).)) | 43.1 °C | -23.7 kcal/mol
GCCTCGCGAAAGCGCAGC ((..(((....)))..)) | 39.8 °C | -9.54 kcal/mol
GATAGGCGAAAGCCAATC (((.(((....))).))) | 43 °C | -19 kcal/mol
GCTTTGCGAAAGCACTGC ((..(((....)))..)) | 43 °C | -17.5 kcal/mol
GCAGGCGAAAGCCAGTGC ((((((....)))..))) | 49.5 °C | -18.9 kcal/mol
GCGTTACGACGC ((((....)))) | 56.8 °C | -25.9 kcal/mol
GTGTTCGAAAGAAACAC ((((((....))).))) | 47.1 °C | -28.1 kcal/mol
GCCAAACGAAAGTTGGC (((.(((....)))))) | 56.8 °C | -34.5 kcal/mol
GTCGCGGGAAACCGCAAC ((.((((....)))).)) | 44.1 °C | -13.3 kcal/mol
GGGAGAGGAAACTCTTCC ((.((((....)))).)) | 45.5 °C | -30.7 kcal/mol
GGAGGAGCGAAAGCTTCC (((..(((....)))))) | 38.6 °C | -13.4 kcal/mol
TAGGCGAAAGCCTA (((((....))))) | 65.5 °C | -12.2 kcal/mol
GGGCGTGGAAACGCGTCC ((.((.(....).)).)) | 50.7 °C | -12.9 kcal/mol
GGATTCGAAAGAATATCC ((((((....)))..))) | 30.3 °C | -9.96 kcal/mol
GTTGCGGGAAACTGCAGC (.(((.(....).))).) | 45 °C | -15.8 kcal/mol
GCCAGCGAAAGCTTTGGC ((((((....)))..))) | 51.4 °C | -23.8 kcal/mol
CGGCCGGAAACGGAACCG ((((((....)))..))) | 46 °C | -26.2 kcal/mol
GATCATGTGATGATC ((((((...)))))) | 47.2 °C | -31.4 kcal/mol
GCATCGCGAAAGCAAAGC ((.(.((....)).).)) | 38.9 °C | -9.75 kcal/mol
GCTGCTCGAAAGAGTAGC (((.(((....))).))) | 62.1 °C | -38.9 kcal/mol
GATCTATGAATAGATC ((((((....)))))) | 43.2 °C | -32.6 kcal/mol

Sequence | Tm [1] | folding enthalpy [2]
GTATCGCGAAAGCGTTAC (((.(((....))).))) | 48.4 °C | -21.2 kcal/mol
GTCTGAGGAAACTCAGAC (((((((....))))))) | 63.8 °C | -45.5 kcal/mol
GACGGCGAAAGCCTGGTC ((((((....)))..))) | 49.9 °C | -15.1 kcal/mol
GCCCTACGAAAGTAAGGC (((.(((....))).))) | 47.4 °C | -31.3 kcal/mol
AGTTGGAAACAACT (((((....))))) | 43.2 °C | -19.9 kcal/mol
GCTGTGCGAAAGCGCCGC ((.(.((....)).).)) | 49.6 °C | -18.6 kcal/mol
GCGACGGCGAAAGCCCGC (((..(((....)))))) | 58.1 °C | -16.6 kcal/mol
GCTAGTGGAAACACCAGC (((.(((....))).))) | 39.2 °C | -23.6 kcal/mol
GAATCGCGAAAGCGTTC (((.(((....)))))) | 42 °C | -12.3 kcal/mol
CCATCGAAAGATGG (((((....))))) | 60.5 °C | -23.3 kcal/mol
GATCGGAGCACCGATC ((((((....)))))) | 57.4 °C | -34.3 kcal/mol
GATCGTGAAGACGATC ((((((....)))))) | 57 °C | -31.5 kcal/mol
GTCCCTCCGAAAGGAGAC (((..(((....)))))) | 26.4 °C | -9.1 kcal/mol
GCGGCCCCCCGC ((((....)))) | 55 °C | -23.8 kcal/mol
GATCTAAGATAGATC ((((((...)))))) | 37.9 °C | -20.6 kcal/mol
GATGCCGAAAGGCTCATC ((((((....)))..))) | 32.7 °C | -10.4 kcal/mol
GGACACGGAAACGTGTTC (.(((((....))))).) | 54.9 °C | -24.8 kcal/mol
GACGGGGGAAACTCCGTC (((((.(....).))))) | 58.1 °C | -37.9 kcal/mol
GATCCTCCCAGGATC ((((((...)))))) | 55.7 °C | -35.8 kcal/mol
GAGCTTGAAAAAGCTC ((((((....)))))) | 58.1 °C | -41.6 kcal/mol
GGAGTAGGAAACCACTCC (((((.(....).))))) | 42.6 °C | -28.3 kcal/mol
